Where two headings read alike, the source gives them in different places.

For data set [1], the system named is ovarian cancer cell line A2780. Particulars: read-out: half maximal inhibitory concentration (IC50); A2780 ref 9; cited from earlier work.
A further data set has as its system caspase-9. Put plainly: Caspase-9 colorimetric activity assay in treated SKOV-3 cells. The class given is cell-based, human. Particulars: SKOV-3, 24 hr. The method, boiled down: (§1)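 SKOV-3 cells (McCoy's 5A, 10% FCS, 37°C, 5% CO2) were seeded at 5 × 10^5 in 5 mL flasks overnight, then treated in 0.1% DMSO vehicle (DMSO-only control) for 12 and 24 hr. Cells were trypsinized and lysed on ice, and 100 μg protein was taken per well. Reactions used 10 mM DTT final and caspase-specific colorimetric substrate, 37°C for 1–2 hr, read at 400–405 nm. Done in triplicate.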

Another data set relates to CCD-986Sk cells. Put plainly: MTT assay of cell viability, CCD-986Sk skin fibroblasts. Particulars: for toxicity to CCD-986Sk cells: 24 hr of exposure. Type of data set: cell-based, human. The method, boiled down: (§2)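 Untransformed human fibroblasts (CCD-986Sk skin, WI-38 lung) in MEM with 10% FCS were seeded at 1 × 10^4 cells/well, cultured overnight, then exposed to graded concentrations, or to 0.1% DMSO control, for 24 hr at 37°C, 5% CO2. MTT was added for 3 hr, formazan was dissolved in DMSO, and A560 was read. Survival was expressed relative to control, and IC50 was taken from the viability-versus-concentration plot; three independent repeats.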

Data set [2] relates to SKOV-3 cells. In words: Cell cycle analysis by PI staining and flow cytometry. Type of data set: cell-based, human.
A further data set has as its system BCL2. Put plainly: RT-qPCR transcript expression in SKOV-3 cells, BCL2. Type of data set: cell-based, human. Particulars: SKOV-3, 24 hr, 18.502 μM, p < 0.01. The method, boiled down: (§3)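 SKOV-3 cells were seeded at 5 × 10^5 in 5 mL flasks and treated for 24 hr in 0.1% DMSO (vehicle control). Total RNA was column-extracted. One-step SYBR RT-qPCR used 20 ng RNA and 0.4 μM each primer: RT at 42°C for 5 min, 95°C for 10 s, then 40 cycles of 95°C 10 s / 60°C 30 s, with melt-curve check. Expression was normalised to GAPDH and compared with control; three independent repeats, one-way ANOVA with Tukey test.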

For data set [3], the system named is SKOV-3 cells. Put plainly: MTT assay of cell viability and proliferation, SKOV-3. Type of data set: cell-based, human. Particulars: for cytotoxicity to SKOV-3 cells relative to apigenin: ratio of IC50 values. Summed up: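 SKOV-3 cells were seeded at 5 × 10^3 cells/well in McCoy's 5A with 10% FCS, cultured overnight, then exposed to a range of concentrations, or to 0.1% DMSO control, for 24, 48 and 72 hr. MTT was added for 3 hr, formazan was dissolved in DMSO, and A560 was read. Viability was expressed relative to control, and IC50 was read from the plot of % viable cells versus concentration; three independent repeats.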

The test system of another data set is WI-38 cells. In words: MTT assay of cell viability, WI-38 lung fibroblasts. Type of data set: cell-based, human. Particulars: for IC50: read-out: IC50 value, WI-38 cells. Summed up:
as §2

Data set [4] has as its system SKOV-3 cells. Put plainly: Cell imaging. Type of data set: cell-based, human. Particulars: for morphological change of treated SKOV-3 cells: 48 hr, 200× magnification, α-mangostin 7.309 μM, apigenin 18.502 μM, doxorubicin 0.431 μM.
A further data set deals with caspase-3. In words: Caspase-3 colorimetric activity assay in treated SKOV-3 cells. Type of data set: cell-based, human. Particulars: α-mangostin 7.309 μM. The method, boiled down: as §1
Data set [5] has as its system SKOV-3 ovarian cancer cells. Particulars: 0.033–1.0 mg/mL, 24 hr of exposure ref 10; cited from earlier work.
In the next data set the test system is ES2 ovarian cancer cells. Particulars: 0.033–1.0 mg/mL, 24 hr of exposure ref 10; cited from earlier work.
In the next data set the test system is NFκB. In words: RT-qPCR transcript expression in SKOV-3 cells, NFκB. Particulars: SKOV-3, 24 hr, 7.309 μM. The class given is cell-based, human.
In the next data set the test system is COX2. Put plainly: RT-qPCR transcript expression in SKOV-3 cells, COX2. Particulars: SKOV-3, 24 hr, 7.309 μM, p < 0.05. Type of data set: cell-based, human. Summed up:
as §3

The mark [6] stands for this setting: Homo sapiens, SK-OV-3, 24 h, read-out: IC50 value at an incubation time of 24 hr.
The mark [7] stands for this setting: Homo sapiens, SK-OV-3, 48 h, read-out: IC50 value at an incubation time of 48 hr.
Setting [8] is: Homo sapiens, SK-OV-3, 72 h, read-out: IC50 value at an incubation time of 72 hr.

As to `CCCCCCCCC(OCCC(C)C)c1ccc2c(c1OC)/C(=N/O)C=C/C2=N\O` (stereo not shown) [(1E,4E)-6-(1-(isopentyloxy)nonyl)-5-methoxynaphthalene-1,4-dione dioxime], the IC50 in data set [1] is 8.26 ± 0.22 µM.
Take `O=c1cc(-c2ccc(O)cc2)oc2cc(O)cc(O)c12` [Apigenin]: in the data set on caspase-9, the “caspase-9 level (activity) vs control” value is reported as “statistically significant (p < 0.01)”. Also, the “toxicity to CCD-986Sk cells” value in the data set with CCD-986Sk cells was “nontoxic”. Also, the cell survival with CCD-986Sk cells (CCD-986Sk, 24 hr, 92.510 μM) is reported as 70%. The molecule also yielded a relative cell survival in the data set on CCD-986Sk cells (CCD-986Sk, 24 hr, 1.156–55.506 μM) of 100%. Besides, in the data set with SKOV-3 cells [2] (SKOV-3, after 48 hr of exposure, 18.502 μM), the “cell cycle arrest (G2/M phase)” value was “likewise arrested the cells”. For the same molecule, in the data set on BCL2, the “BCL2 transcript expression level relative to control” value is recorded as “upregulation was significant”. In addition, the IC50 turned out to be 26.5 ± 6.02 µM with SKOV-3 cells [3] (setting [6]); 21.2 ± 5.25 µM with SKOV-3 cells [3] (setting [7]); 18.2 ± 3.1 µM in the data set with SKOV-3 cells [3] (setting [8]); 36.9 ± 0.971 µM in the data set with WI-38 cells (Homo sapiens, WI-38, 24 h). Besides, the “concentration nontoxic to the cells” value in the data set on WI-38 cells (WI-38, 24 hr) was “up to 27.753 μM”. The “concentration that did not affect cell growth” value in the data set on WI-38 cells (WI-38, 24 hr) was 1156 to 2313 nM. The “morphological change of treated SKOV-3 cells” value (“morphological change” for short) in the data set on SKOV-3 cells [4] is given as “Cell shrinkage”.
In the case of `COc1cccc2c1C(=O)c1c(O)c3c(c(O)c1C2=O)C[C@@](O)(C(=O)CO)C[C@@H]3O[C@H]1C[C@H](N)[C@H](O)[C@H](C)O1` [Doxorubicin, reference compound], the “caspase-3 activity vs control” value with caspase-3 (SKOV-3, 24 hr, apigenin 18.502 μM, doxorubicin 0.431 μM) was “not significant”. In addition, in the data set with CCD-986Sk cells, the “toxicity to CCD-986Sk cells” value is recorded as “did not affect the growth”. Also, the IC50 with SKOV-3 cells [3] (setting [6]) came out at 0.534 ± 0.084 µM; in the data set on SKOV-3 cells [3] (setting [7]), 0.343 ± 0.023 µM; with SKOV-3 cells [3] (setting [8]), 0.117 ± 0.008 µM; with WI-38 cells (Homo sapiens, WI-38, 24 h), 0.604 ± 0.156 µM. Further, in the data set on SKOV-3 cells [4], the “morphological change” value is “some cell blebbing”.
`CC(=O)OCON=[N+]([O-])NCC(C)C` [O^2-(acetoxymethyl)-1-(iso-butylamino)diazen-1-ium-1,2-diolate]: the effect on proliferation result (in data set [5]; in the data set with ES2 ovarian cancer cells) was “reduced the proliferation” throughout.
Regarding `CC(=O)OCO/N=[N+](\[O-])NC(C)C` [O^2-(acetoxymethyl)-1-(isopropylamino)diazen-1-ium-1,2-diolate], the effect on proliferation result (in [5]; in the data set on ES2 ovarian cancer cells) was “reduced the proliferation” in each case.
As for `COc1c(O)cc2oc3cc(O)c(CC=C(C)C)c(O)c3c(=O)c2c1CC=C(C)C` [α-Mangostin], the “NFκB transcript expression level relative to control” value in the data set on NFκB is “remained the same as in the control cells”. For the same molecule, the “caspase-3 activity vs control” value with caspase-3 (SKOV-3, 12 hr) is listed as “significantly (p < 0.05) increased”. For the same molecule, the “concentration safe for CCD-986Sk skin fibroblasts” value in the data set on CCD-986Sk cells (24 hr) is on record as “less than 6.091 μM”. Also, in the data set with CCD-986Sk cells (24 hr), the “cytotoxicity in CCD-986Sk cells, fold less than in SKOV-3 cells” value is reported as “about 4 fold”. Further, the IC50 in the data set on CCD-986Sk cells (read-out: IC50 value, CCD-986Sk cells, 24 hr of treatment, MTT) worked out at 9.8 ± 3.17 µM; with SKOV-3 cells [3] (read-out: IC50 value at an incubation time of 24 hr, SKOV-3 cells, MTT, 24 hr), 2.47 ± 0.338 µM; in the data set with SKOV-3 cells [3] (read-out: IC50 value at an incubation time of 48 hr, SKOV-3 cells, MTT, 48 hr), 2.98 ± 0.054 µM; in the data set with SKOV-3 cells [3] (read-out: IC50 value at an incubation time of 72 hr, SKOV-3 cells, MTT, 72 hr), 3.06 ± 0.349 µM; with WI-38 cells (24 hr of treatment, MTT) it was 1.5 ± 0.464 µM. For the same molecule, in the data set on SKOV-3 cells [2] (SKOV-3, after 24 hr of exposure, 7.309 μM), the cell cycle arrest entry was “induced arrest at the G2/M phase”. Besides, the “COX2 transcript expression level relative to control” value with COX2 is listed as “upregulation was significant”. Further, the “cytotoxicity to SKOV-3 cells relative to apigenin” value in the data set with SKOV-3 cells [3] (24 hr) is given as 10.8 fold; in the data set on SKOV-3 cells [3] (72 hr), 5.9 fold. In addition, in the data set with SKOV-3 cells [4], the “morphological change” value was “mostly damaged”. Also, the “effect at the small-scale IC50 value in larger-scale cultures” value in the data set with SKOV-3 cells [4] (SKOV-3, 5 × 10^5 cells in 5 mL, T25 flasks) was “not effective at all”.

Values taken from paper PMC6467359 (Toxicological Research, 2019).
